# Laboratory results as given in ChEMBL document CHEMBL4118079, “Discovery of novel naphthoquinone derivatives as inhibitors of the tumor cell specific M2 isoform of pyruvate kinase” (Eur J Med Chem, 2017).
# pIC50: −log10 of the molar value.
# Experiments:
# Pyruvate kinase PKM [1] = target: T1, Pyruvate kinase PKM (Homo sapiens, UniProt P14618); assay: Inhibition of recombinant human N-terminal His-tagged PKM2 expressed in Escherichia coli BL21 preincubated for 15 mins followed by PEP/NADH addition measured at 30 secs interval for 3 to 6 mins by fluorescent PK-LDH assay
# Summary of the method: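 Human PKM2 with an N-terminal His tag, expressed in E. coli BL21 and Ni-agarose purified. Enzyme and compound preincubated 15 min in 50 mM Tris–HCl pH 7.5, 10 mM KCl, 5 mM MgCl2. NADH fluorescence read kinetically every 30 s for 3–6 min. IC50.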
# HCT-116 [2] = assay: Antiproliferative activity against human HCT116 cells after 48 hrs by MTS assay; type: functional, cell-based; details: HCT-116, 48 h
# Summary of the method: (§1)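 Cells kept in RPMI 1640 with 9% FBS at 37°C, 5% CO2. 5000 cells/well seeded, left 12 h, then exposed to a range of compound concentrations or DMSO (negative control) for 48 h. MTS added, 3 h at 37°C, absorbance read at 490 nm. IC50 ± SD.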
# HeLa [3] = assay: Antiproliferative activity against human HeLa cells after 48 hrs by MTS assay; type: functional, cell-based; summary of the method: as §1
# NCI-H1299 [4] = assay: Antiproliferative activity against human NCI-H1299 cells after 48 hrs by MTS assay; type: functional, cell-based; details: NCI-H1299, 48 h; summary of the method: as §1
# Pyruvate kinase PKM [5] = target: T1, Pyruvate kinase PKM; assay: Inhibition of recombinant human N-terminal His-tagged PKM1 expressed in Escherichia coli BL21 preincubated for 15 mins followed by PEP/NADH addition measured at 30 secs interval for 3 to 6 mins by fluorescent PK-LDH assay
# Summary of the method: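 Human PKM1 with an N-terminal His tag, expressed in E. coli BL21 and Ni-agarose purified. Activity measured by PK–LDH coupling, with pyruvate formation tracked as NADH depletion by fluorescence in kinetic mode. IC50.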
# Target sequence in this assay (P14618 whole entry): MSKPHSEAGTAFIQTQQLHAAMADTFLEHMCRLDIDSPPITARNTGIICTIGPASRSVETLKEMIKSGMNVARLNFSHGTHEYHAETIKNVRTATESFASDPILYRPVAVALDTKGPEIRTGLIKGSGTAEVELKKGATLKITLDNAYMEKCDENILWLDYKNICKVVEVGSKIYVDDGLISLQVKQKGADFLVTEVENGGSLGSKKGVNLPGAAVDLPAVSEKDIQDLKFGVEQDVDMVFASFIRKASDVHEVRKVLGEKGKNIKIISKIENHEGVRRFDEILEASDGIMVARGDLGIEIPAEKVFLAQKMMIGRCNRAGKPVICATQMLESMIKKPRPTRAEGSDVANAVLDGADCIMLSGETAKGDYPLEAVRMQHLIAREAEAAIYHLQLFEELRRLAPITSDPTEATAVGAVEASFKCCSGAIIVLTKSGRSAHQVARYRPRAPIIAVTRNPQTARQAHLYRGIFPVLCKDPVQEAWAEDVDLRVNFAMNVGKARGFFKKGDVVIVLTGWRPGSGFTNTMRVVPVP
# Homo sapiens [6] = organism: Homo sapiens; assay: Selectivity ratio of IC50 for recombinant human N-terminal His-tagged PKM1 expressed in Escherichia coli BL21 to IC50 for recombinant human N-terminal His-tagged PKM2 expressed in Escherichia coli BL21
# Pyruvate kinase PKLR = Pyruvate kinase PKLR (Homo sapiens, UniProt P30613); assay: Inhibition of recombinant human N-terminal His-tagged PKL expressed in Escherichia coli preincubated for 15 mins followed by PEP/NADH addition measured at 30 secs interval for 3 to 6 mins by fluorescent PK-LDH assay
# Homo sapiens [7] = organism: Homo sapiens; assay: Selectivity ratio of IC50 for recombinant human N-terminal His-tagged PKL expressed in Escherichia coli to IC50 for recombinant human N-terminal His-tagged PKM2 expressed in Escherichia coli BL21
# BEAS-2B = assay: Cytotoxicity against human BEAS2B cells assessed as reduction in cell viability after 48 hrs by MTS assay; type: cell-based; summary of the method: as §1
# [8] = Selectivity index, ratio of IC50 for human BEAS2B cells to IC50 for human NCI-H1299 cells; type: toxicity; details: BEAS2B cells and NCI-H1299 cells, read-out: Ratio IC50
# NCI-H1299 [9] = assay: Antiproliferative activity against human NCI-H1299 cells after 48 hrs in presence of PKM2 activator FBP by MTS assay; type: functional, cell-based; details: NCI-H1299, 48 h
# Summary of the method: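 H1299 cells in RPMI 1640 with 9% FBS at 37°C, 5% CO2. 5000 cells/well, 12 h attachment, then 48 h treatment at graded concentrations with FBP (100 µM) added. MTS read-out (3 h, 37°C, A490). IC50 ± SD.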
# HCT-116 [10] = assay: Antiproliferative activity against human HCT116 cells assessed as cell viability at 0.078 uM after 48 hrs by MTS assay relative to control; type: functional; details: HCT-116, 48 h, read-out: Activity
# HCT-116 [11] = assay: Antiproliferative activity against human HCT116 cells assessed as cell viability at 0.156 uM after 48 hrs by MTS assay relative to control; type: functional; details: HCT-116, 48 h, read-out: Activity
# HCT-116 [12] = assay: Antiproliferative activity against human HCT116 cells assessed as cell viability at 0.313 uM after 48 hrs by MTS assay relative to control; type: functional; details: HCT-116, 48 h, read-out: Activity
# HCT-116 [13] = assay: Antiproliferative activity against human HCT116 cells assessed as cell viability at 0.625 uM after 48 hrs by MTS assay relative to control; type: functional; details: HCT-116, 48 h, read-out: Activity
# HeLa [14] = assay: Antiproliferative activity against human HeLa cells assessed as cell viability at 0.078 uM after 48 hrs by MTS assay relative to control; type: functional; details: read-out: Activity
# HeLa [15] = assay: Antiproliferative activity against human HeLa cells assessed as cell viability at 0.156 uM after 48 hrs by MTS assay relative to control; type: functional; details: read-out: Activity
# HeLa [16] = assay: Antiproliferative activity against human HeLa cells assessed as cell viability at 0.313 uM after 48 hrs by MTS assay relative to control; type: functional; details: read-out: Activity
# HeLa [17] = assay: Antiproliferative activity against human HeLa cells assessed as cell viability at 0.625 uM after 48 hrs by MTS assay relative to control; type: functional; details: read-out: Activity
# Pyruvate kinase PKLR, sequence (P30613 whole entry): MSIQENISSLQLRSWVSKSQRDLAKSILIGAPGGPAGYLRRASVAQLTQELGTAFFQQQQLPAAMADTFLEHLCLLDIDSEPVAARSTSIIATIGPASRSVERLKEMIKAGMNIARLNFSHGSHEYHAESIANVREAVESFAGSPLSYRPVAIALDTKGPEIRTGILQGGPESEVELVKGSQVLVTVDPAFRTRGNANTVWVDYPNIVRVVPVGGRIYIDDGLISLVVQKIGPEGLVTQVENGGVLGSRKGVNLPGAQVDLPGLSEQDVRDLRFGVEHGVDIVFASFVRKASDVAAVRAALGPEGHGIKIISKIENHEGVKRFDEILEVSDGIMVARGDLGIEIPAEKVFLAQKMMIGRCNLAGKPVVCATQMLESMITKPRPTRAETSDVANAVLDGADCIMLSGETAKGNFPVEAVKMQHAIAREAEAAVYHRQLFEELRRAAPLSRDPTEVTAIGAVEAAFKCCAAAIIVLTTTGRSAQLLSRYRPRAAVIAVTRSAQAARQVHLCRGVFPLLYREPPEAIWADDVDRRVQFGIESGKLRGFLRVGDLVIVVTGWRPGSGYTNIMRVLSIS
pIC50 (Pyruvate kinase PKM [1]),pIC50 (HCT-116 [2]),pIC50 (HeLa [3]),pIC50 (NCI-H1299 [4]),SMILES,other results
5.07,5.64,5.67,5.49,CC1=C(SC(=S)N2CCOCC2)C(=O)c2ccccc2C1=O,
5.66,5.76,5.89,5.32,CC1=C(CSC(=S)NCc2ccccc2)C(=O)c2ccccc2C1=O,
5.28,5.76,5.71,5.48,CC1=C(CSC(=S)N2CCSC2)C(=O)c2ccccc2C1=O,
5.00,5.37,< 4.70,4.81,CCCN(CCC)C(=S)SC1=C(C)C(=O)c2ccccc2C1=O,
4.85,5.66,5.94,5.49,C=CCN(CC=C)C(=S)SCC1=C(C)C(=O)c2ccccc2C1=O,
< 4.70,6.74,6.42,5.97,CC1=C(CSC(=S)NCc2cccnc2)C(=O)c2ccccc2C1=O,
< 4.70,5.34,5.08,5.27,CNC(=S)SCC1=C(C)C(=O)c2ccccc2C1=O,
< 4.70,5.31,4.97,5.18,CC(=O)N1CCN(C(=S)SC2=C(C)C(=O)c3ccccc3C2=O)CC1,
4.93,5.96,6.06,5.83,CC1=C(CSC(=S)N2CC(C)OC(C)C2)C(=O)c2ccccc2C1=O (configuration not stated),
5.37,5.43,5.62,5.24,O=C1C=C(CSC(=S)N2CCOCC2)C(=O)c2ccccc21,
5.85,< 4.70,< 4.70,5.06,O=C1C=C(CSC(=S)N2CCN(c3ccccc3)CC2)C(=O)c2ccccc21,inhibition (Pyruvate kinase PKM [1]): Dose-dependent effect; pIC50 (Pyruvate kinase PKM [5]): 5.20; Ratio IC50 (Homo sapiens [6]): 4.5; pIC50 (Pyruvate kinase PKLR): 5.42; Ratio IC50 (Homo sapiens [7]): 2.7
< 4.70,6.23,6.30,6.17,CC1=C(CSC(=S)NCc2ccncc2)C(=O)c2ccccc2C1=O,
5.17,5.22,4.92,5.37,CCCN(CCC)C(=S)SCC1=C(C)C(=O)c2ccccc2C1=O,
< 4.70,5.65,5.32,5.71,CC1=C(CSC(=S)N(CCO)CCO)C(=O)c2ccccc2C1=O,
,5.74,5.61,5.73,CC(C)=CC[C@@H](O)C1=CC(=O)c2c(O)ccc(O)c2C1=O [SHIKONIN],Ratio IC50 (Homo sapiens [6]): 1.5; Ratio IC50 (Homo sapiens [7]): 4.5; pIC50 (BEAS-2B): 5.27; selectivity ratio [8]: 2.9
5.76,5.63,6.04,5.69,O=C1C=C(CSC(=S)N2CCCCC2)C(=O)c2ccccc21,pIC50 (BEAS-2B): 4.71; selectivity ratio [8]: 9.4
< 4.70,5.13,4.98,5.36,CC1=C(CSC(=S)NN2CCCCC2)C(=O)c2ccccc2C1=O,

pIC50 (Pyruvate kinase PKM [1]),pIC50 (HCT-116 [2]),pIC50 (HeLa [3]),pIC50 (NCI-H1299 [4]),SMILES,other results
5.23,6.05,6.49,5.92,CC1=C(CSC(=S)N2CCSCC2)C(=O)c2ccccc2C1=O,pIC50 (BEAS-2B): 4.98; selectivity ratio [8]: 8.6
,6.74,6.54,5.81,CC1=C(CSC(=S)N2CCCCC2)C(=O)c2ccccc2C1=O,inhibition (Pyruvate kinase PKM [1]): Dose-dependent effect; pIC50 (Pyruvate kinase PKM [5]): 4.78; Ratio IC50 (Homo sapiens [6]): 5.7; pIC50 (Pyruvate kinase PKLR): 5.09; Ratio IC50 (Homo sapiens [7]): 2.8; pIC50 (NCI-H1299 [9]): 5.70; pIC50 (BEAS-2B): 4.73; selectivity ratio [8]: 11.8; viability at 0.078 µM (HCT-116 [10]): 92.5%; viability at 0.156 µM (HCT-116 [11]): 62.3%; viability at 0.313 µM (HCT-116 [12]): 20.7%; viability at 0.625 µM (HCT-116 [13]): 6.9%; viability at 0.078 µM (HeLa [14]): 99%; viability at 0.156 µM (HeLa [15]): 95.8%; viability at 0.313 µM (HeLa [16]): 21.1%; viability at 0.625 µM (HeLa [17]): 4.8%
< 4.70,5.70,5.41,< 4.70,CC1=C(CSC(=S)NN2CCN(C)CC2)C(=O)c2ccccc2C1=O,
5.31,5.45,5.89,4.99,CC1=C(SC(=S)N2CCCCC2)C(=O)c2ccccc2C1=O,
5.59,5.74,6.29,5.72,CCN(CC)C(=S)SCC1=CC(=O)c2ccccc2C1=O,
< 4.70,5.71,5.66,5.39,CC1=C(CSC(=S)N2CCN(C(C)C)CC2)C(=O)c2ccccc2C1=O,
5.06,6.39,6.41,6.05,CCN(CC)C(=S)SCC1=C(C)C(=O)c2ccccc2C1=O,pIC50 (NCI-H1299 [9]): 5.80; pIC50 (BEAS-2B): 4.82; selectivity ratio [8]: 17
< 4.70,5.27,5.17,5.35,CC1=C(CSC(=S)NCc2ccccn2)C(=O)c2ccccc2C1=O,
4.70,5.84,6.06,5.79,CC1=C(CSC(=S)N2CCCC2)C(=O)c2ccccc2C1=O,
5.29,4.97,4.87,4.95,CC1=C(CSC(=S)N(C)C2CCCCC2)C(=O)c2ccccc2C1=O,
4.82,6.10,6.02,5.91,CC1=C(CSC(=S)N2CCOCC2)C(=O)c2ccccc2C1=O,
< 4.70,5.47,5.24,5.40,CCN(CC)CCNC(=S)SCC1=C(C)C(=O)c2ccccc2C1=O,
4.81,< 4.70,< 4.70,< 4.70,CCCN(CCC)C(=S)SCc1cc(OC)c2ccccc2c1OC,
5.34,4.96,4.73,5.19,CCCCN(CCCC)C(=S)SCC1=C(C)C(=O)c2ccccc2C1=O,
4.85,5.55,5.80,5.61,CC1=C(CSC(=S)N2CCN(C)CC2)C(=O)c2ccccc2C1=O,
< 4.70,5.68,5.45,5.33,CC(=O)N1CCN(C(=S)SCC2=C(C)C(=O)c3ccccc3C2=O)CC1,
